Source: PubChem (The Scripps Research Institute Molecular Screening Center)
Most compounds without a hit are left out; they make up all but 1.8% or so of the library.
M5 antag: CHRM5 antagonism in calcium assay; CHO-hM5 cells, Fluo-8 calcium fluorescence, ACh EC80; inhibition, % at 3 µM; 0.59% of 360,000 active;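 active = inhibition above a per-plate cutoff, the mean of that plate's test compounds plus 3 SD, cut at about 27% in these data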;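 also: 0% = acetylcholine EC80 with DMSO and 100% = DMSO without agonist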
Target sequence (P08912 whole entry, looked up): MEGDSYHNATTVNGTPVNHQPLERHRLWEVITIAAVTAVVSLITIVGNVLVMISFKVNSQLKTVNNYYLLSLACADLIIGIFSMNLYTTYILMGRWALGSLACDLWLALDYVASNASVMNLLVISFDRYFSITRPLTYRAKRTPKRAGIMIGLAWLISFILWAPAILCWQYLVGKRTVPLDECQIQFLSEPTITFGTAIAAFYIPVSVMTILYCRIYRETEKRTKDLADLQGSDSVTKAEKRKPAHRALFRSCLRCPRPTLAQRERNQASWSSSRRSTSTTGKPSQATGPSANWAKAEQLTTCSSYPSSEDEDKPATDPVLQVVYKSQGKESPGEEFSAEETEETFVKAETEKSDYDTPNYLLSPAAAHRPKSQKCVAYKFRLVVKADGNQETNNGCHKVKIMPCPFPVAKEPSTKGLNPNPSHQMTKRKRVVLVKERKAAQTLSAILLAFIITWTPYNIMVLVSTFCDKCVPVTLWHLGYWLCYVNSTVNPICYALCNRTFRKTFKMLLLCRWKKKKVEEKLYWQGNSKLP
M4 PAM: CHRM4 positive allosteric modulation; P08173; CHO-K1 hM4/Gqi5, Fluo-8 calcium fluorescence, ACh EC20; 0% = ACh EC20, 100% = maximal ACh; activation, % at 3 µM; 0.4% of 360,000 active; AID 624126;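 active = activation above its plate's cutoff, the mean activation of sample wells plus 3 SD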
CHRM4 agonist: CHRM4 agonism in calcium assay | P08173 | CHO-K1 hM4/Gqi5, Fluo-8 calcium fluorescence; vehicle 0%, full acetylcholine response 100% | activation, % at 3 µM | 0.14% of 360,000 active | AID 624127;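 active = activation above the run mean over all test wells plus 3 SD, cut at about 32% in these data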;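 also: peak over basal fluorescence ratio per well then scaled between controls; 0% = DMSO wells and 100% = acetylcholine at EC100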
M4 antag: CHRM4 antagonism in calcium assay; 0.73% of 360,000 active; CHO-hM4 cells, ACh EC80, Fluo-8 calcium fluorescence; inhibition, % at 3 µM; P08173;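 active = inhibition above its plate's cutoff, the mean inhibition of sample wells plus 3 SD, cut at about 27% in these data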;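 also: 0% = acetylcholine EC80 with DMSO and 100% = DMSO without agonist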
M5 ag: agonists of human muscarinic M5 receptor (CHRM5). activation, % at 3 µM. CHO-K1 hM5 cells, Fluo-8 calcium fluorescence; 0% DMSO wells, 100% maximal acetylcholine response. 0.19% of 360,000 active. AID 624037. P08912;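 active = activation above the run's mean over test compounds plus 3 SD, cut at about 23% in these data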;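 also: signal is peak over basal fluorescence ratio across the kinetic read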
CHRM5 PAM: potentiates acetylcholine response at human M5 receptor. CHO-K1 hM5, Fluo-8 calcium, ACh EC20 PAM; 0% = ACh EC20, 100% = ACh EC100. activation, % at 3 µM. 0.3% of 360,000 active;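 active = activation above the run cutoff, the mean activation of all test compounds plus 3 SD, cut at about 18% in these data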
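system = human M5 receptor in CHO-K1 cells | compound = one concentration, 3 µM final (nominal) | schedule = Post-acetylcholine fluorescence recording 140 s | signal = Fluo-8 calcium dye fluorescence, kinetic read | benchmarks = low control EC20 acetylcholine (0%), high control EC100 acetylcholine (100%) | repeats = singlicate, one well per test compound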
An asterisk follows results filed as active.

What do the screens show for `Cc1ccsc1C(=O)N1CCC1(C)C(=O)NS(=O)(=O)c1ccc(C#N)cc1` (configuration not stated)?
M5 antag: -1; M4 PAM: -2; CHRM4 agonist: 2; M4 antag: 3; M5 ag: 2; CHRM5 PAM: -4

How did COc1ccccc1CNC(=O)Cn1nc(C)c([N+](=O)[O-])c1C do in these assays?
M5 antag: 8; M4 PAM: 4; CHRM4 agonist: 0; M4 antag: 1; M5 ag: -1; CHRM5 PAM: 8

How did CC(C)(C#CCN1CCCCC1)OCCOC(c1ccccc1)c1ccccc1 do in these assays?
M5 antag: 30*; M4 PAM: -42; CHRM4 agonist: -4; M4 antag: 97*; M5 ag: -8; CHRM5 PAM: -19

How did Cc1cccc(CS(=O)(=O)c2ncc(Cl)c(C(=O)NCc3ccc4c(c3)OCO4)n2)c1 do in these assays?
M5 antag: 12; M4 PAM: -16; CHRM4 agonist: 5; M4 antag: 33*; M5 ag: -4; CHRM5 PAM: 1

How did NC1=NC(=O)C(Cc2ccc(F)cc2)S1 (configuration not stated) do in these assays?
M5 antag: -1; M4 PAM: 3; CHRM4 agonist: 1; M4 antag: -6; M5 ag: 1; CHRM5 PAM: 2

How did COc1ccc(CN2C[C@@H](CO)O[C@@H](n3cnc4c(NC5CCC5)ncnc43)C2)cc1 do in these assays?
M5 antag: 3; M4 PAM: -4; CHRM4 agonist: 1; M4 antag: 7; M5 ag: 0; CHRM5 PAM: -1

How did C#CCOCCOCCOCCNc1nc(N2CCN(C(=O)CCCCCCCCCCNC(=O)[C@@H](CCC(=O)O)n3cc(CCCCCN)nn3)CC2)nc(N2CCN(C(=O)CCCCCCCCCCNC(=O)[C@H](CCCCN)n3cc(C[C@@H](C)CC)nn3)CC2)n1 do in these assays?
M5 antag: 10; M4 PAM: -12; CHRM4 agonist: 33*; M4 antag: 4; M5 ag: 0; CHRM5 PAM: 0

How did Cc1ccc2c(c1)[C@H]1[C@H](CO2)[C@H](c2ccccc2)[C@]2(C)C(=O)N(Cc3ccc(F)cc3)CC(=O)N12 do in these assays?
M5 antag: 13; M4 PAM: -8; CHRM4 agonist: 12; M4 antag: 16; M5 ag: 24*; CHRM5 PAM: -3

Results for CC(=O)Oc1ccc2c(c1)Oc1cc(OC(C)=O)ccc1C21OC(=O)c2ccccc21 ?
M5 antag: 102*; M4 PAM: -17; CHRM4 agonist: 865*; M4 antag: 101*; M5 ag: active; CHRM5 PAM: -21

How did C[C@H](NC(=O)C[C@@H]1C=C[C@@H](NC(=O)CN2CCOCC2)[C@@H](CO)O1)c1ccccc1 do in these assays?
M5 antag: 4; M4 PAM: 7; CHRM4 agonist: 1; M4 antag: -1; M5 ag: 2; CHRM5 PAM: 2

How did CCN=C(NCC)SC1CC(=O)N(c2cccc(OC)c2)C1=O (configuration not stated) do in these assays?
M5 antag: 25; M4 PAM: -14; CHRM4 agonist: 17; M4 antag: 27*; M5 ag: 5; CHRM5 PAM: -20

How did O=C(c1cc(S(=O)(=O)N2CCOCC2)ccc1Cl)N1CCC(Cc2ccccc2)CC1 do in these assays?
M5 antag: 1; M4 PAM: -4; CHRM4 agonist: 9; M4 antag: -4; M5 ag: -4; CHRM5 PAM: -7

Results for COc1ccc(NC(=O)Cc2ccccc2)cn1 ?
M5 antag: 1; M4 PAM: 0; CHRM4 agonist: 4; M4 antag: 0; M5 ag: -2; CHRM5 PAM: 4

What do the screens show for `COCCN1Cc2cccc(C(=O)Nc3c(C)cc(C)cc3C)c2C1=O`?
M5 antag: -4; M4 PAM: 12; CHRM4 agonist: 1; M4 antag: -1; M5 ag: 22; CHRM5 PAM: 37*

What do the screens show for `Cc1cc(C)n2c(NC3CCCCC3)c(CC(C)C)nc2n1`?
M5 antag: 0; M4 PAM: 8; CHRM4 agonist: -1; M4 antag: -2; M5 ag: 0; CHRM5 PAM: -3

What do the screens show for `O=C(O)c1ccc(S(=O)(=O)NCc2ccc3c(c2)OCO3)cc1`?
M5 antag: 9; M4 PAM: -4; CHRM4 agonist: 0; M4 antag: 9; M5 ag: -3; CHRM5 PAM: 0
